Laboratory results taken from publication PMC8809242 (Acta Pharmacologica Sinica, 2022).

What was measured:
[1] = system: GR; test: GR nuclear translocation, confocal microscopy in A549 cells; format: cell-based, human; conditions: 10 μM, 2 h
[2] = system: MR; test: MR selectivity, MMTV luciferase reporter in 293T cells transfected with pCMV-hMR; format: cell-based, human; conditions: various concentrations, 16 h; 10 nM aldosterone = 100%
Summary of the method: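 Human MR counter-screen. 293T cells were seeded at 1 × 10^4 cells/well in 3% CSS DMEM for 24 h. They were then lipofected for 24 h with 71 ng pCMV-hMR, 24 ng pGL4.36 MMTV-luc2P, and 5 ng Renilla. Next they were treated for 16 h with 10 nM aldosterone or test compound. Firefly luciferase read-out.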

[3] = system: PR; test: PR selectivity, ARR3tk-luciferase reporter in PC3 cells transfected with hPR; format: cell-based, human; conditions: various concentrations, 16 h; 10 nM progesterone = 100%
Summary of the method: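 PR counter-screen in PC3 cells: 1 × 10^4 cells/well in 3% CSS DMEM for 24 h. Lipofection for 24 h with 50 ng hPR, 50 ng ARR3tk-luciferase, and 5 ng Renilla per well. Then 16 h exposure to 10 nM progesterone or test compound, and luciferase measurement.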

[4] = system: RAW264.7 cells; test: Real-time quantitative PCR in LPS-stimulated RAW264.7 cells; format: cell-based, mouse; conditions: RAW264.7, 20 ng/mL LPS, 10 μM, 18 h
Summary of the method: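 Mouse RAW264.7 macrophages (1 × 10^6 per well) were cultured 24 h in 3% CSS DMEM. They were then co-treated with 20 ng/mL LPS and 10 μM test compound for 18 h. Total RNA was reverse-transcribed and target transcripts were measured by SYBR Green qPCR, with GAPDH normalisation and 2^−ΔΔCt relative quantitation.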

[5] = system: NF-κB-dependent transcription (GR transrepression); format: cell-based; conditions: Homo sapiens, HeLa, read-out: IC50, NF-κB Luc transrepression
Summary of the method: (§1)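 HeLa cells grown 24 h in 5% CSS DMEM, then lipofected for 24 h with 71 ng GRα, 5 ng Renilla, and 24 ng reporter (NF-κB-Luc or 5×AP-1-Luc). Cells were stimulated with TNF-α 5 ng/mL (NF-κB) or PMA 1 ng/mL (AP-1) plus test compound. Lysates were read by dual firefly/Renilla luciferase.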

[6] = system: AR; format: cell-based, human; conditions: various concentrations, 72 h; 10 nM DHT = 100%
[7] = system: RAW264.7 cells; format: cell-based, mouse; conditions: 10 μM with 20 ng/mL LPS overnight
[8] = system: AP-1-dependent transcription (GR transrepression); format: cell-based; conditions: Homo sapiens, HeLa, read-out: IC50, AP-1 Luc transrepression
Summary of the method: as §1

SMILES	GR nuclear translocation [1]	off-target activation effect on MR [2]	off-target activation effect on PR [3]	SOCS3 mRNA regulation (Q-PCR) [4]	IC50 [5] [µM]	off-target activation effect on AR [6]	number of repressed genes (RNA-seq) [7]	IC50 [8] [µM]
CC(C)[C@H](NC(=O)C(C)(F)F)[C@H](Oc1ccc2c(cnn2-c2ccc(=O)n(C)c2)c1)c1ccccc1 [Azd9567]	promoted the translocation of GR from the cytoplasm to the nucleus	–	–	–	–	–	–	–
C[C@@H]1C[C@H]2[C@@H]3CCC4=CC(=O)C=C[C@]4(C)[C@@]3(F)[C@@H](O)C[C@]2(C)[C@@]1(O)C(=O)CO [Dex, dexamethasone]	promoted the translocation of GR from the cytoplasm to the nucleus	strong activation effects	strong activation effects	downregulated only by HT-15 but not Dex	0.014 ± 0.00219	strong activation effects	117	0.0488 ± 0.0071
